# Assay results taken from ChEMBL document CHEMBL1138362, “Dihydro-alkylthio-benzyl-oxopyrimidines as inhibitors of reverse transcriptase: synthesis and rationalization of the biological data on both wild-type enzyme and relevant clinical mutants” (J Med Chem, 2007).
# Columns and labels:
# [1] = tested on: Human immunodeficiency virus type 1 reverse transcriptase (Human immunodeficiency virus 1), Q72547 [Y181I]; assay: Antiviral activity against HIV1 reverse transcriptase Y181I mutant
# [2] = tested on: Human immunodeficiency virus 1; assay: Antiviral activity against HIV1 with reverse transcriptase K103N mutation in MT4 cells after 5 days by MTT method; assay type: functional, organism-based; details: Human immunodeficiency virus 1, MT4, 120 h
# Outline: (§1)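 MT-4 cells from the NIH AIDS Reagent Program were infected with mutant HIV-1 (K103N or Y188L, from the MRC Centralised Facility) in the presence of graded drug concentrations. Mock-infected cells were used for cytotoxicity. Viable cells were counted by MTT colorimetry at day 5 post-infection.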
# [3] = biological target: Human immunodeficiency virus type 1 reverse transcriptase (Human immunodeficiency virus 1) (UniProt Q72547); assay: Antiviral activity against wild type HIV1 reverse transcriptase
# [4] = tested on: Human immunodeficiency virus 1; assay: Antiviral activity against wild type HIV1 NL4-3 in MT4 cells after 5 days by MTT method; assay type: functional, organism-based; details: Human immunodeficiency virus 1, NL4-3, MT4, 120 h
# Outline: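 MT-4 lymphoid cells, infected with HIV-1 or mock-infected (for cytotoxicity), held with a range of drug concentrations; viable cells scored at day 5 post-infection by tetrazolium (MTT) colorimetry.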
# [5] = tested on: Human immunodeficiency virus 1; assay: Antiviral activity against HIV1 with reverse transcriptase Y188L mutation in MT4 cells after 5 days by MTT method; assay type: functional, organism-based; details: Human immunodeficiency virus 1, MT4, 120 h; outline: as §1
# [6] = tested on: Human immunodeficiency virus 1; assay: Antiviral activity against HIV1 with reverse transcriptase Y181C mutation in MT4 cells after 5 days by MTT method; assay type: functional, organism-based; details: Human immunodeficiency virus 1, MT4, 120 h
# [7] = tested on: Human immunodeficiency virus 1; assay: Antiviral activity against HIV1 with reverse transcriptase IRLL98 mutation in MT4 cells after 5 days by MTT method relative to wild type NL4-3; assay type: functional
# [8] = tested on: Human immunodeficiency virus 1 [K103N]; assay: Antiviral activity against HIV1 reverse transcriptase K103N mutant
SMILES,ID50 [1] [µM],EC50 [2] [µM],ID50 [3] [µM],EC50 [4] [µM],EC50 [5] [µM],EC50 [6] [µM],Fold change [7],ID50 [8] [µM]
COC(=O)c1ccc(CSc2nc(Cc3c(F)cccc3F)c(C)c(=O)[nH]2)cc1,> 20,11.2,0.5,0.142,> 34.1,1.35,6.9,> 20
COc1ccc(CSc2nc(Cc3c(F)cccc3F)c(C)c(=O)[nH]2)cc1OC,> 20,9.33,0.5,0.2,> 39.7,0.74,1.5,> 20
Cc1ccnc2c1NC(=O)c1cccnc1N2C1CC1 [NEVIRAPINE],,,,,,,144,
Cc1c(Cc2c(F)cccc2F)nc(SCc2ccc3c(c2)OCO3)[nH]c1=O,> 20,10.2,> 20,0.15,> 62.2,1.32,1.8,> 20
"O=C1Nc2ccc(Cl)cc2C(C#CC2CC2)(C(F)(F)F)O1 (single isomer, unassigned) [EFAVIRENZ]",,,,,,,300,
CCc1c(Cc2c(F)cccc2F)nc(SCc2ccc(C#N)cc2)[nH]c1=O,> 20,7.78,0.17,0.075,> 63,1.33,45.3,7.5
CCc1c(Cc2c(Cl)cccc2Cl)nc(SCc2ccc(C#N)cc2)[nH]c1=O,> 20,8.84,0.1,0.044,> 58.1,3.05,194,> 20
Cc1c(Cc2c(Cl)cccc2Cl)nc(SCC(=O)c2ccc(C#N)cc2)[nH]c1=O,> 20,12.2,0.2,1.08,> 56.3,1.31,3.2,> 20
Cc1cn([C@H]2C[C@H](N=[N+]=[N-])[C@@H](CO)O2)c(=O)[nH]c1=O [ZIDOVUDINE],,,,,,,3,
